Measured values from ChEMBL document CHEMBL4673277, “In silico and in vitro screening for potential anticancer candidates targeting GPR120” (Bioorg Med Chem Lett, 2021).
Active and inactive are the calls of the source. The rule behind the calls is not given here.

Experiments:
[1] = system: SW480; test: Anticancer activity against human SW480 cells expressing GPR120 assessed as inhibition of cell viability measured after 24 hrs by alamar blue assay; assay type: functional, cell-based; conditions: SW480, 24 h
Outline: (§1)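 SW480 seeded 10,000, 5,000 or 2500 cells/well for 24, 48 or 72 h exposure; 9 serial dilutions 100 to 0.39 μM in 0.5% DMSO medium, not replenished during treatment. Read by 6% alamar blue, 3 h, ex 560/em 590 nm. 50% DMSO defined 0%, 0.5% DMSO 100%; IC50 by non-linear regression. 5 replicates, three experiments.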

[2] = system: SW480; test: Anticancer activity against human SW480 cells transfected with scrambled siRNA assessed as inhibition of cell viability 5 uM measured after 24 hrs by alamar blue assay; assay type: functional, cell-based
Outline: (§2)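 SW480 seeded overnight, transfected with 50 nM human GPR120 27mer siRNA duplex or universal scrambled siRNA duplex (siTran 2.0). Harvested 24 h post-transfection, then exposed to 5 μM, 24 h. Viability read by alamar blue (6%, 3 h, ex 560/em 590 nm). Five replicates, mean ± SE; two-way ANOVA with Tukey test.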

[3] = system: SW480; test: Anticancer activity against human SW480 cells transfected with GPR120 siRNA assessed as inhibition of cell viability 5 uM measured after 24 hrs by alamar blue assay; assay type: functional, cell-based; outline: as §2
[4] = system: SW480; test: Anticancer activity against human SW480 cells expressing GPR120 assessed as inhibition of cell viability measured after 72 hrs by alamar blue assay; assay type: functional, cell-based; outline: as §1
[5] = system: SW480; test: Anticancer activity against human SW480 cells expressing GPR120 assessed as inhibition of cell viability measured after 48 hrs by alamar blue assay; assay type: functional, cell-based; conditions: SW480, 48 h; outline: as §1
[6] = system: SW480; test: Anticancer activity against human SW480 cells expressing GPR120 assessed as inhibition of cell viability at 100 uM measured after 72 hrs by alamar blue assay relative to control; assay type: functional
Outline: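 SW480 in RPMI1640 + 10% FBS, 37 °C, 5% CO2; seeded 2500 cells/well, exposed 72 h to 100, 10, 1 μM in 0.5% DMSO medium. Medium then replaced by 6% alamar blue, 3 h, fluorescence ex 560/em 590 nm. Six replicates, mean ± SE; viability set relative to vehicle (0.5% DMSO) control.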

SMILES | IC50 [1] | Activity [2] | Activity [3] | Activity [4] | IC50 [5] | inhibition at 100 µM [6]
O=C(CSc1nc2c(c(=O)n1CCc1ccccc1)C1(CCCC1)Cc1ccccc1-2)c1ccc(Cl)cc1 | 68.9 µM | – | – | – | – | –
O=C(CSc1nc2c(c(=O)n1C1CCCC1)C1(CCCC1)Cc1ccccc1-2)c1ccc(Cl)cc1 | 24.3 µM | – | – | – | – | –
O=C(CSc1nc2c(c(=O)n1-c1ccccc1)C1(CCCC1)Cc1ccccc1-2)c1ccc(Cl)cc1 | 5.89 µM | Active | inactive | – | – | –
COc1ccc(-n2c(SCC(=O)c3ccc(Cl)cc3)nc3c(c2=O)C2(CCCC2)Cc2ccccc2-3)cc1 | 6.79 µM | Active | Active | – | – | –
Cn1c(SCC(=O)c2ccc(Cl)cc2)nc2c(c1=O)C1(CCCC1)Cc1ccccc1-2 | 22.9 µM | – | – | – | – | –
Cc1ccc(-n2c(SCC(=O)c3ccccc3)nc3c(c2=O)C2(CCCC2)Cc2ccccc2-3)cc1 | 23.2 µM | – | – | Active | 50 µM | > 90%
Cc1ccc(-n2c(SCC(=O)c3ccc(Br)cc3)nc3c(c2=O)C2(CCCC2)Cc2ccccc2-3)cc1 | 25.5 µM | – | – | – | – | –
O=C1c2cc(S(=O)(=O)Nc3cccc4ccccc34)ccc2-c2ccc(S(=O)(=O)Nc3cccc4ccccc34)cc21 | 26.6 µM | – | – | Active | 50 µM | > 90%
